Assay outcomes as filed in PubChem.
Compounds with a hit are over-represented: about 3.1% of the library has one in this group of screens.
OX1R antag-1: OX1R (human) antagonism | O43613 | OX1R-expressing cells, FRET antagonist read-out | inhibition, % at 6.6 µM | 1.8% of 330,000 active | AID 485270; in the data active = inhibition mostly above about 38%, no sharp cut-off; inactive = mostly below about 40%;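 note: 0% = agonist challenge alone and 100% = reference antagonist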
CHO parental Ca: counter-screen for OX1R antagonists: effect in parental CHO cells. parental CHO-K1, ATP-induced calcium, Fluo-8 fluorescence. inhibition, % at 5.6 µM. 0.63% of 330,000 active. AID 463079;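 active = inhibition above that plate's mean sample inhibition plus 3 SD, cut at about 26% in these data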;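 note: 0% = ATP-challenged DMSO wells and 100% = DMSO wells without ATP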
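Test system: parental CHO cells; detection: calcium-sensitive Fluo-8 fluorescence; evaluation: percent inhibition of calcium signal; also added: ATP as calcium-mobilizing challenge; repeats: one well per compound; control set: ATP-challenged DMSO wells low, unchallenged DMSO wells high; compound: single nominal dose of 5.6 µM per compound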
GPR7 antag: human neuropeptides B/W receptor 1 antagonism; P48145; GPR7-expressing cells, fluorescence antagonist assay; inhibition, % at 4.4 µM; 1.1% of 290,000 active; in the data active = inhibition above about 16%, passing the limit was not always enough;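 note: cells stimulated with the agonist NPW; 0% = agonist with vehicle and 100% = vehicle without agonist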
OX1R antag-2: human HCRTR1 antagonism. O43613. CHO/OX1R cells, Fluo-8 calcium fluorescence, orexin A. inhibition, % at 5 µM. 0.43% of 330,000 active;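 active = inhibition above its plate's threshold, mean inhibition of all tested compounds on the plate plus 3 SD, cut at about 37% in these data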;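 note: 0% = orexin A challenge wells and 100% = SB-334867-A antagonist wells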
GalR3 antagonist: human GalR3 antagonism. O60755. HEK293 GalR3-CNG cAMP membrane potential fluorescence; galR3 body fused to GalR1 C-terminus. inhibition, % at 3 µM. 0.44% of 360,000 active. AID 651719;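 active = inhibition above the screen-wide average plus 3 SD, cut at about 13% in these data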;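 note: forskolin and galanin both at EC90 stimulate the cells; cAMP rise reported by CNG channel membrane potential dye signal; 0% = forskolin plus galanin with DMSO and 100% = forskolin alone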
Target sequence (O60755 1-299 limits assumed): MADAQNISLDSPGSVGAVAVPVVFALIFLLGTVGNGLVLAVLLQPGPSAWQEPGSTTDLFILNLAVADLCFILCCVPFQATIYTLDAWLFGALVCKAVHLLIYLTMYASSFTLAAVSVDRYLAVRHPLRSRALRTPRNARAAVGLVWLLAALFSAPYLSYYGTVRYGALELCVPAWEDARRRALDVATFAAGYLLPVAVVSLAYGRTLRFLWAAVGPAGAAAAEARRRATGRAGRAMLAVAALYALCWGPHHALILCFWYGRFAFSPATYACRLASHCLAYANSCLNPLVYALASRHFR
OX1R Ca confirm: confirmation of human orexin 1 receptor antagonists; shares compounds with OX1R antag-2; CHO/OX1R cells, orexin A calcium Fluo-8 fluorescence; inhibition, % at 5 µM; 38% of 1,100 active; in the data active = inhibition above about 29%;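 note: 0% = agonist challenge alone and 100% = reference antagonist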
CHO Ca counter: signal in parental CHO cells, OX1R antagonist counter-screen. shares compounds with OX1R antag-2. inhibition, % at 5.6 µM. parental CHO-K1, ATP-induced calcium, Fluo-8 fluorescence. 9.3% of 1,100 active. AID 492965;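 active = inhibition above a per-plate limit, the mean inhibition of that plate's test compounds plus 3 SD, cut at about 25% in these data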;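 note: 0% = ATP challenge with DMSO and 100% = DMSO without ATP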
* = called active by the depositor; · = not tested or not shown.

SMILES	OX1R antag-1	CHO parental Ca	GPR7 antag	OX1R antag-2	GalR3 antagonist	OX1R Ca confirm	CHO Ca counter
O=c1c(/C=C(\O)c2ccccc2)nc2ccccc2n1-c1ccccc1	27	-8	11	61*	0	-7	-5
CC(C)(C)NC(=O)NC(=O)COC(=O)Cc1coc2ccc3ccccc3c12	11	-23	-11	-28	-3	·	·
CC(C)CSCC1OC(n2cnc3c(N)nccc32)C(O)C1O (centres undefined)	·	·	·	·	-6	·	·
CCOC(=O)COc1cccc(C2NC(=O)c3ccccc3O2)c1 (centres undefined)	6	-5	-16	-10	-11	·	·
CCOC(=O)c1ccc(NC(=S)N2CCSC2c2ccc(Cl)cc2)cc1 (centres undefined)	3	28	0	40	-2	91*	73*
Cc1ccc(C(=O)N/N=C\c2ccc(-c3ccc([N+](=O)[O-])cc3)o2)cn1	34	-8	15	-24	-5	·	·
C=CCOc1c(Cl)cc(Cl)cc1S(=O)(=O)NCCO	·	·	·	·	-4	·	·
COc1ccc(NC(=O)COC(=O)CCNC(=O)c2ccco2)cc1Cl	3	-5	·	-7	-7	·	·
Cc1c(C)c2cc(Cl)c(OCC(=O)N3CCN(c4ccc(F)cc4)CC3)cc2oc1=O	12	-5	-1	-6	-1	·	·
Cc1ccc(CNC(=O)C2CCCN(S(=O)(=O)c3cnc[nH]3)C2)cc1 (centres undefined)	6	-4	-4	3	2	·	·
Cc1noc(C)c1COc1ccc(C(=O)OCC(=O)N2CC(=O)Nc3ccccc32)cc1	35	-2	-5	82*	-5	76*	-7
COc1ccc(-c2nn(-c3ccccc3)cc2C(=O)NC2CCCCC2C)cc1 (centres undefined)	25	-4	·	-20	-3	·	·
O=C(O)c1ccccc1C(=O)NCc1cccnc1	13	6	-13	3	-1	·	·
CCOC(=O)[C@@H](C)N(Cc1ccc(OC)cc1)S(=O)(=O)N(Cc1ccccc1)[C@H](C(=O)OC)C(C)C	9	7	·	50*	-8	7	58*
Cc1cnc(-c2nc3ccccc3n2C(C(=O)NC(C)(C)C)c2ccncc2)cn1 (centres undefined)	·	·	·	·	-8	·	·
O=C(COC(=O)CSc1ccc(Cl)cc1)Nc1ccccc1	9	-6	·	-6	-6	·	·
CS(=O)(=O)c1ccc(Sc2nc3ccccc3s2)c([N+](=O)[O-])c1	37	0	0	-11	·	·	·
COc1ccc(COC(=O)C2=C(C)NC(=O)NC2c2ccc(O)c(OC)c2)cc1 (centres undefined)	8	-9	1	-12	8	·	·
CN(C)C(=O)c1ccc(-c2n[nH]c(=O)c3ccccc23)cc1	24	-4	-22	0	-5	·	·
CC(=O)c1ccc(OCC(=O)NC(=O)NC2CCCCC2)cc1	17	10	-8	-21	3	·	·
O=C(Nc1ccc([N+](=O)[O-])cn1)C1CC2CCC1C2 (centres undefined)	16	-12	-3	-2	-11	·	·
CC(C)c1ccc(CNc2cc(N3CCCC3)ccc2[N+](=O)[O-])cc1	8	8	1	53*	-4	-7	39*
Cc1ccc(C)c(CNc2ccc(S(=O)(=O)N3CCCCC3)cc2)c1	3	7	·	44*	-3	-6	53*
O=C(Nc1nnc(-c2ccccc2Cl)o1)c1nc2ccccc2s1	-1	20	-4	31	3	6	1
COc1cccc(-c2sc3ccc(OC)cc3c2-c2ccc(OCCN(C)C)cc2)c1	7	23	·	59*	-7	37*	4
COCCn1c(SCC(=O)Nc2ccc(NC(=O)c3ccco3)c(OC)c2)nc2ccccc2c1=O	12	-5	-8	-34	-8	·	·
C[C@H](NC(=O)[C@@H]1CSC2c3ccccc3C(=O)N21)C(=O)NCc1c(F)cccc1Cl (some centres undefined)	3	-14	2	-31	-8	·	·
COc1ccc(CNc2nc3ccccc3n2C)c(OC)c1	22	-14	4	-20	-6	·	·
